Source: ChEMBL document CHEMBL1128424, “New orally active serine protease inhibitors” (J Med Chem, 1995)

Experiments:
[1] = biological target: Kallikrein-1 (Homo sapiens, UniProt P06870); experiment: Concentration required to inhibit enzymatic cleavage of the chromogenic substrate (H-D-Val-Leu-Arg-pNA) for pancreatic kallikrein in vitro.
[2] = biological target: T1, Neutrophil elastase (Homo sapiens, UniProt P08246); experiment: Concentration required to inhibit enzymatic cleavage of the chromogenic substrate (MeO-Suc-Ala-Ala-Pro-Val-pNA) for sputum elastase in vitro.
T1 sequence (P08246 whole entry): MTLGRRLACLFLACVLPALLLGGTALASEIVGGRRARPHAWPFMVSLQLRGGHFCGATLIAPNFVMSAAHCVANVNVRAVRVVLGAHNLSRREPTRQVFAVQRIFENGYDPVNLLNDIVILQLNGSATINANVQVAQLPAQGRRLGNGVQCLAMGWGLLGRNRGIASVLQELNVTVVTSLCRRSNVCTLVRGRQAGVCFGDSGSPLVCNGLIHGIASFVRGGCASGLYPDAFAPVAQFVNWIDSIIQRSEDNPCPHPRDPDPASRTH

[3] = biological target: T2, Cathepsin G (Homo sapiens, UniProt P08311); experiment: Concentration required to inhibit enzymatic cleavage of the chromogenic substrate (MeO-Suc-Ala-Ala-Pro-Met-pNA) for cathepsin G in vitro.
T2 sequence (P08311 whole entry): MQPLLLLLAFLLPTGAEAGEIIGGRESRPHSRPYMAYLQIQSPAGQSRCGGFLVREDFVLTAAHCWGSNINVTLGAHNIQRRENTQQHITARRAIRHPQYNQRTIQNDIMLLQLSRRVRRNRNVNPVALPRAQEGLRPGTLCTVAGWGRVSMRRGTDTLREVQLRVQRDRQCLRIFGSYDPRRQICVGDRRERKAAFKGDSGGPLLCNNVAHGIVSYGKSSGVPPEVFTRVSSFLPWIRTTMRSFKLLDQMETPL

[4] = biological target: Chymotrypsinogen A (Bos taurus, UniProt P00766); experiment: Concentration required to inhibit enzymatic cleavage of the chromogenic substrate (Suc-Ala-Ala-Pro-Phe-pNA) for chymotrypsin in vitro.
[5] = biological target: Serine protease 1 (Homo sapiens, UniProt P07477); experiment: Concentration required to inhibit enzymatic cleavage of the chromogenic substrate (Boc-Phe-Ser-Arg-AMC) for trypsin in vitro.
Serine protease 1, sequence (P07477 whole entry): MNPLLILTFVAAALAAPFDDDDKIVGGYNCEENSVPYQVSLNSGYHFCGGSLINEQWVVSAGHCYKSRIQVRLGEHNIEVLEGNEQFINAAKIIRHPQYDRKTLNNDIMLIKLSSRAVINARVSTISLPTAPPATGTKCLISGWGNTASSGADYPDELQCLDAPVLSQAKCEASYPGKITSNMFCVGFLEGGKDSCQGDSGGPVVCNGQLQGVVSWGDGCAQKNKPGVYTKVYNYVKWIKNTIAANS

[6] = biological target: Plasma kallikrein (Homo sapiens, UniProt P03952); experiment: Concentration required to inhibit enzymatic cleavage of the chromogenic substrate (H-D-Pro-Phe-Arg-pNA) for plasma kallikrein in vitro.
Plasma kallikrein, sequence (P03952 whole entry, looked up): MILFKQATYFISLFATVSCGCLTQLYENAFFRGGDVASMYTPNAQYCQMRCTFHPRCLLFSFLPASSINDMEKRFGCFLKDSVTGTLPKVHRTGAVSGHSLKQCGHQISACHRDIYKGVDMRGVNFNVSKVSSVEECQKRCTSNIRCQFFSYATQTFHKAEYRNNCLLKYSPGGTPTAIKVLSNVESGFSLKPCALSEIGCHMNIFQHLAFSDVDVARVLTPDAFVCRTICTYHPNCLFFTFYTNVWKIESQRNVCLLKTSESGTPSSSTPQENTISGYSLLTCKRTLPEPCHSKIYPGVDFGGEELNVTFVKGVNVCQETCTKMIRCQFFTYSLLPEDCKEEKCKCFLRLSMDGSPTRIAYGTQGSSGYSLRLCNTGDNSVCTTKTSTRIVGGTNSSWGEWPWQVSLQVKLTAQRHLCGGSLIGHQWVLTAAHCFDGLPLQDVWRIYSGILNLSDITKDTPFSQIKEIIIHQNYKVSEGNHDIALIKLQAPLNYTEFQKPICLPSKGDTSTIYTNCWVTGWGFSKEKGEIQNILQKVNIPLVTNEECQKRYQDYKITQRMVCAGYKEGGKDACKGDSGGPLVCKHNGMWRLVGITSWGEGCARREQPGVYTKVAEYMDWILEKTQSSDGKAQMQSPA

[7] = biological target: Plasminogen (Rattus norvegicus, UniProt Q01177); experiment: Concentration required to inhibit enzymatic cleavage of the chromogenic substrate (H-D-Val-Leu-Lys-pNA) for plasmin in vitro.
Plasminogen, sequence (Q01177 97-581 limits assumed): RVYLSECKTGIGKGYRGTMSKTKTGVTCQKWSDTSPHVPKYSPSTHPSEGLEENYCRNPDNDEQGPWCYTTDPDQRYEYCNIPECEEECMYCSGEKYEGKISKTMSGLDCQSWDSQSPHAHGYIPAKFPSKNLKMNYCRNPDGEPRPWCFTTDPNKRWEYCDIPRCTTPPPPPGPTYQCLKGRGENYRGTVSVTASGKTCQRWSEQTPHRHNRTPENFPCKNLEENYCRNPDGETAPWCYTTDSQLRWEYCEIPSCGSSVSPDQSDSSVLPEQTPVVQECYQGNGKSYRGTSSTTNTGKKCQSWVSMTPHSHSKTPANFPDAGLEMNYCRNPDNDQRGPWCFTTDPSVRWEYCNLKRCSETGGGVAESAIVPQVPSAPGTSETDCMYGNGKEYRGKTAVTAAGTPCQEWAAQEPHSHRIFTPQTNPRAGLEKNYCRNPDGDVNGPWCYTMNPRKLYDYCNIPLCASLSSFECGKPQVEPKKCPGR
Plasminogen, sequence (Q01177 582-812 limits assumed): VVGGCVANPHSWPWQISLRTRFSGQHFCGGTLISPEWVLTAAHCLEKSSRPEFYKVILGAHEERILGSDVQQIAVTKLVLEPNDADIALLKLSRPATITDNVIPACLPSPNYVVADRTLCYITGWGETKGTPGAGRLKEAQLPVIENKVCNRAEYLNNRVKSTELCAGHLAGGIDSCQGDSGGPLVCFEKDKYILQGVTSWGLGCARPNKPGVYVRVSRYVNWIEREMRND

[8] = Concentration required to inhibit enzymatic cleavage of the chromogenic substrate (Suc-Ala-Ala-Ala-AMC) for pancreatic elastase in vitro.; set-up: species or system Homo sapiens
[9] = biological target: Prothrombin (Homo sapiens, UniProt P00734); experiment: Concentration required to inhibit enzymatic cleavage of the chromogenic substrate (H-D-Phe-Pip-Arg-pNA) thrombin in vitro.
[10] = Half-life in dog liver homogenate.; type: ADME, organism-based, Canis lupus familiaris
Method in brief: (§1)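 Compound in MeOH (1 mg/mL stock) incubated with rat or dog plasma, liver homogenate or small intestine homogenate at 37 °C for 120 min; aliquots taken at regular intervals into acetonitrile with 1% methanesulfonic acid at 5 °C, centrifuged 10 000 rpm 1 min, analyzed by HPLC to give hydrolysis half-life (min) and products.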

[11] = Half-life in rat small intestine homogenate.; type: ADME, organism-based; method in brief: as §1
[12] = Half-life in rat plasma.; type: ADME, organism-based; method in brief: as §1
[13] = Half-life in rat liver homogenate.; type: ADME, organism-based; method in brief: as §1
[14] = Half-life in dog plasma.; type: ADME, organism-based, Canis lupus familiaris; method in brief: as §1
[15] = Half-life in dog small intestine homogenate.; type: ADME, organism-based, Canis lupus familiaris; method in brief: as §1
[16] = Area under the plasma concentration was determined in fasted Beagle dogs after peroral administration of 20 mg/kg; type: ADME, organism-based, Canis lupus familiaris; set-up: dose 20 mg/kg, route oral; details: dog, po
Method in brief: (§2)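 Fasted beagle dogs dosed orally; plasma (0.2 mL) deproteinized with acetonitrile containing 1% methanesulfonic acid at 5 °C, centrifuged 10 min at 3000 rpm at 5 °C, analyzed by HPLC with n-propyl or iso-amyl 4-hydroxybenzoate as internal standard.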

[17] = Area under the plasma concentration was determined in fasted Beagle dogs after peroral administration of 100 mg/kg; type: ADME, organism-based, Canis lupus familiaris; set-up: dose 100 mg/kg, route oral; details: dog, po; method in brief: as §2

Kallikrein-1, sequence (P06870 whole entry): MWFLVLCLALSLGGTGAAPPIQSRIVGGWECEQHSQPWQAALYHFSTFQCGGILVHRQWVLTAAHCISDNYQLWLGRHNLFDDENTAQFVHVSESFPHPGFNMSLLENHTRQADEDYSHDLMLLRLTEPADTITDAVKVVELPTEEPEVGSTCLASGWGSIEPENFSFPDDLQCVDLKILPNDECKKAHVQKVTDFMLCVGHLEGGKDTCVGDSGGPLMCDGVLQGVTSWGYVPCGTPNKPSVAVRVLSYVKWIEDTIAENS

IC50 [1] [µM] | IC50 [2] [µM] | IC50 [3] [µM] | IC50 [4] [µM] | IC50 [5] [µM] | IC50 [6] [µM] | IC50 [7] [µM] | IC50 [8] [µM] | IC50 [9] [µM] | half-life [10] [min] | half-life [11] [min] | half-life [12] [min] | half-life [13] [min] | half-life [14] [min] | half-life [15] [min] | AUC [16] [ng·h/mL] | AUC [17] [ng·h/mL] | SMILES
> 100 | > 100 | > 100 | > 100 | 0.055 | 2.32 | 12.5 | > 100 | 108 |  |  |  |  |  |  |  |  | N=C(N)Nc1ccc(C(=O)Oc2ccc(CC(=O)O)cc2)cc1
15.7 | > 100 | > 100 | > 100 | 0.0112 | 0.19 | 0.873 | > 100 | 3.66 | < 1 | 11 | < 1 | < 1 | 25 | > 60 |  |  | C=CCN(CC(=O)OCC)C(=O)/C(C)=C/c1ccc(C(=O)Oc2ccc(C(=N)N)cc2)cc1.CS(=O)(=O)O
> 100 | > 100 | > 100 | > 100 | 0.00413 | 0.0965 | 1.83 | > 100 | 35 | > 60 | > 60 | > 60 | > 60 | 15 | > 60 | 5230 | 27000 | C=CCN(CC(=O)O)C(=O)/C(C)=C/c1ccc(C(=O)Oc2ccc(C(=N)N)cc2)cc1.CS(=O)(=O)O
34.1 | > 100 | > 100 | > 100 | 0.0506 | 1.48 | 2.62 | > 100 |  |  |  |  |  |  |  | 1820 |  | CN(C)C(=O)COC(=O)Cc1ccc(OC(=O)c2ccc(NC(=N)N)cc2)cc1.CS(=O)(=O)O [CAMOSTAT MESILATE]
